Screening data from PubChem.
Compounds with a hit are over-represented: about 1.9% of the library has one in this group of screens.
Vif inh – inhibitors of HIV Vif; HEK293T cells, Vif self-association by quenched fluorescence, imaging, 24 h; inhibition, % at 7.49 µM; hit rate 0.35% among 340,000; AID 602346; in the data active = inhibition above about 50%, passing the limit was not always enough
aDG glyco up – increases alpha dystroglycan glycosylation; Pro5-aDG cells, alpha-DG glycosylation AlphaScreen (IIH6); 0% Pro5, 100% B10-LARGE cell signal; activation, % at 10 µM; hit rate 0.22% among 360,000; AID 624168;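 active = activation of at least 8% versus controls, or a plate z-score of at least 8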;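 also: Pro5 are CHO cells carrying HIG-tagged alpha-DG that lacks glycosylation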
MsrA inh – inhibits bovine methionine sulfoxide reductase A | inhibition, % at 15.5 µM | purified bovine MsrA, absorbance read-out | AID 651718 | hit rate 0.75% among 360,000; in the data active = inhibition above about 4.5%;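 also: 0% = vehicle wells with enzyme and 100% = reference inhibitor wells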
UCH37 inh – human UCH37 deubiquitinating enzyme inhibition; Q9Y5K5; purified proteasome/UCH37, Ub-AMC cleavage fluorescence; inhibition, % (test concentration not listed); hit rate 0.33% among 330,000; AID 588478;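 active = mean inhibition over replicate wells above about 20%, limit read from the data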;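 also: 0% = compound-free wells with enzyme and 100% = wells lacking proteasome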
Target sequence (Q9Y5K5 whole entry, looked up): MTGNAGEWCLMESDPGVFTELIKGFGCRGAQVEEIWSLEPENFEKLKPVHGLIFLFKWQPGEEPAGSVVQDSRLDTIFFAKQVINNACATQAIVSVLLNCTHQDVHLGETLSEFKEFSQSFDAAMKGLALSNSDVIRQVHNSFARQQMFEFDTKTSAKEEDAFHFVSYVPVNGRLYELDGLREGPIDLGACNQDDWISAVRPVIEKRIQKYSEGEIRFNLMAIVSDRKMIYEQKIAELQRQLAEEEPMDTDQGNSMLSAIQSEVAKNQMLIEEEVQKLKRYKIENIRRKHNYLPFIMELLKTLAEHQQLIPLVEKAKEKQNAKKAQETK
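Test system – human UCH37 enzyme supplied as purified proteasome complex · Incubation – 30 min preincubation with enzyme, 25 min cleavage at room temperature · Detection – AMC fluorescence from Ub-AMC cleavage, excitation 355 nm, emission 460 nm · Benchmarks – no-proteasome wells (full inhibition) and compound-free wells (no inhibition)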
Glyco luc inh – N-linked glycosylation inhibition | D54 ERlucT glycosylation luciferase reporter, 24 h; percent of 100 nM tunicamycin response | hit rate 0.23% among 360,000 | AID 588692 | reporter increase, % at 12.5 µM;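 active = mean luciferase reporter signal, scaled so untreated is 0 and the glycosylation-blocking control 100, at or above a set limit in every replicate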;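 also: luciferase carries N-glycosylation sites so blocking glycosylation raises the light; 0% = median of neutral control wells and 100% = median of 100 nM tunicamycin wells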
MsrA act – activates bovine MsrA enzyme | purified bovine MsrA, absorbance read-out | activation, % at 10.6 µM | hit rate 0.3% among 360,000 | AID 602163; in the data active = activation above about 7.5%;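 also: 0% = vehicle and 100% = reference activator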
The depositor's hits bear a star; i = inactive; . = no result given.

SMILES	Vif inh	aDG glyco up	MsrA inh	UCH37 inh	Glyco luc inh	MsrA act
COc1cc([N+](=O)[O-])cc(/C=N/NC(=O)c2ccc(C)nc2)c1O	0.0	0.0	2.0	.	0.9	-1.3
Cc1cc(=O)oc2cc(OCC(=O)N3CCCc4ccccc43)ccc12	-12.5	-0.1	0.8	-0.8	-0.8	-2.3
Cc1ccc2[nH]c(=O)c(CN(Cc3cccnc3)Cc3nnnn3CC3CCCO3)cc2c1 (stereo unspecified)	-7.2	0.0	2.5	-1.3	2.4	-4.7
BrC(=C\c1ccccc1)/C=N/Nc1ccc2nncn2n1	10.0	0.1	4.5*	.	4.3	-5.0
O=C(O)c1ccc(-n2cccn2)nc1	3.2	-0.3	-0.8	-0.1	2.3	-1.8
C=C(C)C1CC=C(C)C(=NNC(=O)c2ccoc2C)C1 (stereo unspecified)	.	.	.	2.1	.	.
CC1=C(/C=C/C(C)=C/C=C/C(C)=C\C(=O)O)C(C)(C)CCC1	-1.2	-0.2	0.1	18.9	4.6	0.2
C[C@H](CO)N1C[C@H](C)[C@H](CN(C)S(=O)(=O)c2cn(C)cn2)Oc2ccc(NC(=O)Nc3ccc(C(F)(F)F)cc3)cc2CC1=O	5.3	-0.3	-0.1	0.1	59.8*	1.4
O=C(/C=C/Sc1ccccc1)c1ccc(Cl)cc1	10.7	-0.3	0.9	6.0	43.8*	-5.0
COc1cccc(C(=O)Nc2ccc3c(c2)C(=O)c2ccccc2C3=O)c1	-3.1	-0.3	0.2	5.2	34.0*	-6.5
CC(=O)c1c(COC(=O)c2ccc(F)cc2)nc2ccccc2[n+]1[O-]	11.2	-0.1	0.3	6.6	2.6	-1.3
COCCNc1c2c(nc3ccccc13)CCC2	-3.7	0.1	2.0	6.2	1.6	-4.0
Cc1ccc2nc3cc([N+](=O)[O-])cc([N+](=O)[O-])c3cc2c1	6.5	0.0	0.1	13.9	-5.5	-0.3
O=C(NCc1ccco1)C1CC(c2ccc(C(F)(F)F)cc2)=NO1 (stereo unspecified)	-4.8	0.0	-0.6	27.2*	22.6	-1.1
O=C(CC(=O)NC1CCCCC1)NN=Cc1ccccc1F	.	.	.	-0.5	.	.
S=c1[nH]nc(C2CCCCC2)n1N=C/C(Cl)=C\c1ccccc1	.	.	.	1.6	.	.
COc1ccc(N=C2NC(=O)S/C2=C\c2ccc(N(C)C)cc2)cc1	103.7*	-0.5	0.6	.	0.3	-11.1
CCCN(CCC)S(=O)(=O)c1ccc(C(=O)Nc2ccc(OCC(=O)N3CCOCC3)cc2)cc1	-13.4	0.1	0.4	4.4	40.4*	0.6
C/C(C=Nn1c(C)n[nH]c1=S)=C/c1ccccc1	.	.	.	0.5	.	.
Cc1nn(C(C)C(=O)NN=Cc2ccc(N(C)C)cc2)c(C)c1[N+](=O)[O-] (stereo unspecified)	.	.	.	8.7	.	.
COc1cc(COc2ccc(S(=O)(=O)N3CCOCC3)cc2[N+](=O)[O-])ccc1OC(F)F	57.4*	1.1	0.9	.	-3.4	-2.6
Cn1c(=O)c2c(ncn2CC(=O)NN=C/C(Br)=C/c2ccccc2)n(C)c1=O	.	.	.	5.1	.	.
CC1(c2nnc(Cc3ccccc3)o2)CC(c2ccncc2)=NO1 (stereo unspecified)	.	-0.2	0.7	20.7*	2.3	1.9
O=C(/C=C/c1ccc2c(c1)OCCO2)N1CCN(c2ccc(F)cc2)CC1	-0.9	0.0	1.2	-0.2	1.7	-3.6
O=C(CC1SC(=Nc2ccccc2)N(CCO)C1=O)Nc1ccccc1 (stereo unspecified)	-0.6	0.0	-0.2	-0.6	1.0	-11.9
SMILES	Vif inh	aDG glyco up	MsrA inh	UCH37 inh	Glyco luc inh	MsrA act
CC(=O)Nc1nc(C)c(-c2csc(Nc3cccc(C(C)=O)c3)n2)s1	-17.9	0.0	4.6*	2.3	-13.4	-1.8
Cc1cccc(NC(=O)c2sc3nc(N)c(C#N)cc3c2N)c1	-8.4	-0.2	4.6*	1.8	2.5	-8.1
Cc1nc2c(-c3ccc(Cl)cc3)c(C)[nH]n2c(=O)c1Cc1ccccc1	-0.1	12.1*	1.6	-9.2	-12.8	-2.6
O=C(NN=Cc1ccncc1)c1ccccc1	.	.	.	31.0*	.	.
Nc1nonc1-n1nnc(C(=O)NN=Cc2cccs2)c1CSc1ccccc1	.	.	.	-1.6	.	.
O=C(O)C(CO)N=Cc1c(O)c2ccccc2oc1=O (stereo unspecified)	0.0	-0.3	4.6*	7.0	0.2	-9.2
Cc1ccc2c(COC(=O)c3ccccc3OC(F)F)cc(=O)oc2c1	52.4*	0.3	0.4	6.0	-1.9	-0.6
CC(=O)N=Cc1c(C)c(C#N)c(=O)n(C)c1O	-5.6	-0.2	3.5	2.3	5.1	-3.3
